Results taken from ChEMBL document CHEMBL2016550, “Synthesis and structure-activity relationships of 1,2,4-triazolo[1,5-a]pyrimidin-7(3H)-ones as novel series of potent β isoform selective phosphatidylinositol 3-kinase inhibitors” (Bioorg Med Chem Lett, 2012).

Columns and labels:
[1] = Selectivity ratio of IC50 for PI3Kdelta to IC50 for PI3Kbeta
[2] = molecular target: Phosphatidylinositol 4,5-bisphosphate 3-kinase catalytic subunit alpha isoform (Homo sapiens, UniProt P42336); assay: Inhibition of PI3Kalpha by continuous read time resolved fluorescence resonance energy transfer displacement assay
[3] = molecular target: T1, Phosphatidylinositol 4,5-bisphosphate 3-kinase catalytic subunit beta isoform (Homo sapiens, UniProt P42338); assay: Inhibition of PI3Kbeta by continuous read time resolved fluorescence resonance energy transfer displacement assay
[4] = molecular target: Phosphatidylinositol 4,5-bisphosphate 3-kinase catalytic subunit gamma isoform (Homo sapiens, UniProt P48736); assay: Inhibition of PI3Kgamma by continuous read time resolved fluorescence resonance energy transfer displacement assay
[5] = molecular target: T2, Phosphatidylinositol 4,5-bisphosphate 3-kinase catalytic subunit delta isoform (Homo sapiens, UniProt O00329); assay: Inhibition of PI3Kdelta by continuous read time resolved fluorescence resonance energy transfer displacement assay
T2 sequence (O00329 whole entry): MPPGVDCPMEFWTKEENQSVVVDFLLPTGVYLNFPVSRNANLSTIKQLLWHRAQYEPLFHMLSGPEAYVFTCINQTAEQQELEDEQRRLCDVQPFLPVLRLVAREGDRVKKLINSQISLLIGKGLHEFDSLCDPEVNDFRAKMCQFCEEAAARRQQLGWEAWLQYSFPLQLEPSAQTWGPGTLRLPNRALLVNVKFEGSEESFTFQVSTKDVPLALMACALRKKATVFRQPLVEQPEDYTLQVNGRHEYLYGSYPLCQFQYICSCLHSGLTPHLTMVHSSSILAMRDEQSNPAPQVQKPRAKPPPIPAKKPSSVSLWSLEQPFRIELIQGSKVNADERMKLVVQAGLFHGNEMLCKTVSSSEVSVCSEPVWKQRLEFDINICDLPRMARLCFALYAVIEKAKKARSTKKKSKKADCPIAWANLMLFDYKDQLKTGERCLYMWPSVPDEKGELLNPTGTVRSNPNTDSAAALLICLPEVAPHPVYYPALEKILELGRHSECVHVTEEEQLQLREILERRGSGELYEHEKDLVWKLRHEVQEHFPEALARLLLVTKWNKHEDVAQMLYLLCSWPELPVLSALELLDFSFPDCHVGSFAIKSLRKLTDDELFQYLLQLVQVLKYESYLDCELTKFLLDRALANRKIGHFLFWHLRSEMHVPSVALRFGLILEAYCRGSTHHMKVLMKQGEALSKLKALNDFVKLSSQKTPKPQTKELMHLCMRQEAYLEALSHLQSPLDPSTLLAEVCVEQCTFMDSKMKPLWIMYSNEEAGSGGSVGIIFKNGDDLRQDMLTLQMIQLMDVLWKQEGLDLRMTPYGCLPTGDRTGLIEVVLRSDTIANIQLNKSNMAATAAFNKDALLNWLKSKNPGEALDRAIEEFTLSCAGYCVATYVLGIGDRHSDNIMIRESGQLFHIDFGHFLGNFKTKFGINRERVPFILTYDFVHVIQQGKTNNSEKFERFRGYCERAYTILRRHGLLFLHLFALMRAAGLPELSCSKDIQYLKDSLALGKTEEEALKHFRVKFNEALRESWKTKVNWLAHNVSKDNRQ

[6] = molecular target: T1, Phosphatidylinositol 4,5-bisphosphate 3-kinase catalytic subunit beta isoform; assay: Inhibition of PI3K beta-mediated AKT phosphorylation at serine 473 in PTEN deficient human MDA-MB-468 cells after 30 mins; type: cell-based
Summary of the method: (§1)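 Breast cancer cells plated and held about 16–20 h, then exposed to compound for 30 min at 0.15% final DMSO. After a Tris wash, cells were lysed in buffer with protease and phosphatase inhibitors. Ser473-pAKT and total AKT were measured by MSD duplex immunoassay, normalised to total AKT (pAKT + AKT signal), and expressed as percent of DMSO control. IC50 from concentration-response fits; means of at least 2 experiments.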

MDA-MB-468 = assay: Cytotoxicity against PTEN deficient human MDA-MB-468 cells after 6 days by alamar blue assay; type: functional, cell-based
Summary of the method: (§2)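 Cells were grown anchorage-independently: a 0.6% agar/medium + 10% FBS bottom layer, cells in 0.3% agar/medium + 10% FBS, and medium + 10% FBS on top. After 16–20 h they were dosed (0.15% final DMSO) for 6 days, with a baseline plate read at dosing. Alamar Blue was added for 6 h and read as fluorescence (ex 530/em 590 nm). Signal from 0.3% Brij 35 background wells was subtracted, values were expressed as % of DMSO control, and fitted with a 4-parameter logistic.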

[7] = molecular target: Serine/threonine-protein kinase mTOR (Homo sapiens, UniProt P42345); assay: Inhibition of mTOR
[8] = Inhibition of DNA-PK
[9] = molecular target: T1, Phosphatidylinositol 4,5-bisphosphate 3-kinase catalytic subunit beta isoform; assay: Inhibition of PI3K beta-mediated AKT phosphorylation at serine 473 in PTEN wild type human HCC1954 cells; type: cell-based; summary of the method: as §1
HCC1954 = assay: Cytotoxicity against PTEN wild type human HCC1954 cells after 6 days by alamar blue assay; type: functional, cell-based; conditions: HCC1954, 144 h; summary of the method: as §2
[10] = Clearance in rat at 0.25 mg/kg, iv; type: ADME, organism-based; design: dose 0.25 mg/kg, route intravenous; conditions: in vivo
Summary of the method: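 Rats given a single IV dose at 0.25 mg/kg, formulated in 1% DMSO with 20% Encapsin in saline. Clearance was calculated after IV administration. Reported values are means of at least 2 experiments.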

[11] = Homo sapiens, MDA-MB-468, 144 h, read-out: EC50

T1 sequence (P42338 whole entry, canonical isoform): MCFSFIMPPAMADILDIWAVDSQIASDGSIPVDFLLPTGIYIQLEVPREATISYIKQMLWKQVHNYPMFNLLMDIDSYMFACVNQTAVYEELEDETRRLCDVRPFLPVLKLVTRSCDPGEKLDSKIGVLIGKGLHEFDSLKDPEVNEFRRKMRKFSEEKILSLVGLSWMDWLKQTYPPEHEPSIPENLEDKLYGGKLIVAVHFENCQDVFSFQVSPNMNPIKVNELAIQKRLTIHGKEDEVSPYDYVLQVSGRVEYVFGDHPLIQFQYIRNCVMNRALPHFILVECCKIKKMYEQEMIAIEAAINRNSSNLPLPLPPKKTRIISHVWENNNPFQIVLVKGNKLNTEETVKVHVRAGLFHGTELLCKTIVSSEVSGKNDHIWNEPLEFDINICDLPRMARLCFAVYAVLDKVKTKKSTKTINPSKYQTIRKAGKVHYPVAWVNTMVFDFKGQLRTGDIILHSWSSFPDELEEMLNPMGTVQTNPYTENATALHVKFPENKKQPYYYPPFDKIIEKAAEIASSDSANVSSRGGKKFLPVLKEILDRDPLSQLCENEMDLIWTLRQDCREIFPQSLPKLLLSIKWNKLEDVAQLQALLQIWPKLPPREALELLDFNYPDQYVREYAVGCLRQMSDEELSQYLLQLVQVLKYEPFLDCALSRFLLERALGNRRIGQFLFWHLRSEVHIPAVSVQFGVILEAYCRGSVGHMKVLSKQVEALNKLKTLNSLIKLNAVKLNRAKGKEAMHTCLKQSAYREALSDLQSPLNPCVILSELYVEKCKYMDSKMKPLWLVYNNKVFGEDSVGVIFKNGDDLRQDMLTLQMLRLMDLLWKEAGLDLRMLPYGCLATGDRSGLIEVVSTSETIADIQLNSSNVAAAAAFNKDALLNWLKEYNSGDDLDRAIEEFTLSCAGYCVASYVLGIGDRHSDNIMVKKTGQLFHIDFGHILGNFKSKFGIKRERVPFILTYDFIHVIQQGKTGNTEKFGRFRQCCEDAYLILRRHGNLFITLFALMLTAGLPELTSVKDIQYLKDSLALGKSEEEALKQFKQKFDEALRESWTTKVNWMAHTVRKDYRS
Phosphatidylinositol 4,5-bisphosphate 3-kinase catalytic subunit alpha isoform, sequence (P42336 whole entry, canonical isoform): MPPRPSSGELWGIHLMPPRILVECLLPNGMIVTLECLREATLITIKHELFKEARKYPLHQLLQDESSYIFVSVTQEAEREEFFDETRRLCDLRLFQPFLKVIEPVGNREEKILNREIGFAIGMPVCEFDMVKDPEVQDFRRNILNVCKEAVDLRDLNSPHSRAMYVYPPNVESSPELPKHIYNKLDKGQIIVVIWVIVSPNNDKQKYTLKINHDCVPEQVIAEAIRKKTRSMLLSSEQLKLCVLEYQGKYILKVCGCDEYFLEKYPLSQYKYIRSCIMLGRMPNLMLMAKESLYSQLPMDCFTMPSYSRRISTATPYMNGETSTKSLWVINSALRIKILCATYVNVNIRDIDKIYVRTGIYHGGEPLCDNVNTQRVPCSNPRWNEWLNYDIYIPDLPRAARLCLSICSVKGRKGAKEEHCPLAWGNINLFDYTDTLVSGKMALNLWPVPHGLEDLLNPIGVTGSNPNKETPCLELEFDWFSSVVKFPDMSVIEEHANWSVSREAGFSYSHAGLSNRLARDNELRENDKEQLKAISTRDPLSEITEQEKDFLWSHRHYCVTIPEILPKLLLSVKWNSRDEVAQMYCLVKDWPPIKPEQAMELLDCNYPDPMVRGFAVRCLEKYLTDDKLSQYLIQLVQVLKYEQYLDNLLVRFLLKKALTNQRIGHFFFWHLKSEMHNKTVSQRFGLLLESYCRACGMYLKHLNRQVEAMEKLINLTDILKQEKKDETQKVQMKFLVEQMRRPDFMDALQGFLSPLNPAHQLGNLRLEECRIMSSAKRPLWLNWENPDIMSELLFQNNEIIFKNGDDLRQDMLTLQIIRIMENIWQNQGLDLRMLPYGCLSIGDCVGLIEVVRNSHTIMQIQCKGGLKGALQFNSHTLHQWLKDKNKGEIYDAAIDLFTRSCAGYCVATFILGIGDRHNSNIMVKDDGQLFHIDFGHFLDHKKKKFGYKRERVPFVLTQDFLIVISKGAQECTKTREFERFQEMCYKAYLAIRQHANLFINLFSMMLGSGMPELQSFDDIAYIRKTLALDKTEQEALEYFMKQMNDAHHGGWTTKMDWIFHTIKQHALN
Phosphatidylinositol 4,5-bisphosphate 3-kinase catalytic subunit gamma isoform, sequence (P48736 whole entry, canonical isoform): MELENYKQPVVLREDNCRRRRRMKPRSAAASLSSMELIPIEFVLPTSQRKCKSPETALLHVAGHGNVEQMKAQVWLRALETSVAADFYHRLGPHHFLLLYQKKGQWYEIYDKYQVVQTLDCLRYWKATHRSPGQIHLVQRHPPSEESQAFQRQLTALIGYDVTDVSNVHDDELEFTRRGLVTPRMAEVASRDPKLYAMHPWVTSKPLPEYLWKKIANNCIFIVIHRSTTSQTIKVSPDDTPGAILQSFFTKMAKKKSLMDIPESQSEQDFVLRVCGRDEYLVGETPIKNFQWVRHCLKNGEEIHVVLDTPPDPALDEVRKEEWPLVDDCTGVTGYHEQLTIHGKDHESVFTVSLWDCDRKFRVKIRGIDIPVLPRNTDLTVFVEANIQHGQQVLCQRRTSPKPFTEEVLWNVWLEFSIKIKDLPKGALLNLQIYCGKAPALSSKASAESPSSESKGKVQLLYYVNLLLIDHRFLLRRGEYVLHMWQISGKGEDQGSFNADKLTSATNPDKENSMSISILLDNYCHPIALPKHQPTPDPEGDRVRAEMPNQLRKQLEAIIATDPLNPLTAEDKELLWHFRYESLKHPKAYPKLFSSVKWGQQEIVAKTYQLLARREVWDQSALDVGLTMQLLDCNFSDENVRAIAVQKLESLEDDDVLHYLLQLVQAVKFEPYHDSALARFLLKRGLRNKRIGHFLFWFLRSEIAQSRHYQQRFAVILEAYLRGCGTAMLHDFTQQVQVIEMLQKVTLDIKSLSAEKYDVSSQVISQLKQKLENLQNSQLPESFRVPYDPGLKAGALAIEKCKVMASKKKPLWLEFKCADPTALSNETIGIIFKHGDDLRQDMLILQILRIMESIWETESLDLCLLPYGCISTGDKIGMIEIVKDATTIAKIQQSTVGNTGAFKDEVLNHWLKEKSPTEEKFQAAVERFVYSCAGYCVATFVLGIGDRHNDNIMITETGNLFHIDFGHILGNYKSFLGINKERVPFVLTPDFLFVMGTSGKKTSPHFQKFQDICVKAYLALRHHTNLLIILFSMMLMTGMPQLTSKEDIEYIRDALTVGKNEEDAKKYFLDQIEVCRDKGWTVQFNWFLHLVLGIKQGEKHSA

Compound | Ratio IC50 [1] | IC50 [2] [nM] | IC50 [3] [nM] | IC50 [4] [nM] | IC50 [5] [nM] | IC50 [6] [nM] | EC50 (MDA-MB-468; [11]) [nM] | EC50 (MDA-MB-468; mda-mb-468, read-out: EC50) [nM] | IC50 [7] [nM] | IC50 [8] [nM] | IC50 [9] [nM] | EC50 (HCC1954) [nM] | EC50 (MDA-MB-468; mda-mb-468) | clearance [10] [mL/min/kg]
Cc1c(Cn2c(C)nn3c(=O)cc(N4CCOC(C)C4)nc23)cccc1C(F)(F)F (single isomer, unassigned; enantiomer 1) [listing 1 of 2 here] | 6 |  |  |  |  |  |  |  |  |  |  |  |  | 
CSc1nn2c(=O)cc(N3CCOCC3)nc2n1Cc1cccc(Cl)c1Cl | 19 | 1600 | 1.6 | 500 | 31 | 13 | 240 |  |  |  |  |  |  | 
Cc1c(Cn2c(C)nn3c(=O)cc(N4CCOC(C)C4)nc23)cccc1C(F)(F)F (single isomer, unassigned; enantiomer 1) [listing 2 of 2 here] |  | 1600 | 3.1 | 790 | 63 | 7.9 |  | 310 |  |  |  |  |  | 
Cc1c(Cn2c(C)cn3c(=O)cc(N4CCOCC4)nc23)cccc1C(F)(F)F |  |  | 1.3 |  | 7.9 |  |  |  | 32000 | 800 | > 29000 | 9700 |  | 
Cc1c(Cn2c(C3CC3)nn3c(=O)cc(N4CCOCC4)nc23)cccc1C(F)(F)F | 6 | 2500 | 1.3 | 1600 | 40 | 4.1 | 40 |  |  |  |  |  |  | 
Cc1nn2c(=O)cc(N3CCOC(C)C3)nc2n1Cc1cccc(Cl)c1Cl (racemic) |  | 320 | 2 | 250 | 25 |  |  |  |  |  |  |  |  | 
CSc1nn2c(=O)cc(-c3ccncc3)nc2n1Cc1cccc(Cl)c1Cl | 6 | 400 | 13 | 2000 | 79 |  |  |  |  |  |  |  |  | 
O=c1cc(N2CCOCC2)nc2n(Cc3cccc(Cl)c3Cl)c(C3CC3)nn12 | 52 | 2500 | 2.5 | 2500 | 130 | 20 | 260 |  |  |  |  |  |  | 
Cc1nn2c(=O)cc(N3CCOC(C)C3)nc2n1Cc1cccc(Cl)c1Cl (stereo in doubt; 6) [listing 1 of 2 here] |  | 2500 | 25 | 7900 | 500 |  |  |  |  |  |  |  |  | 
CSc1nn2c(=O)cc(N3CCOCC3)nc2n1Cc1cccc(C(F)(F)F)c1C | 6 | 320 | 0.4 | 1300 | 25 | 5.1 |  |  |  |  |  |  | Not Active | 
Cc1c(Cn2c(C)nn3c(=O)nc(N4CCOCC4)cc23)cccc1C(F)(F)F |  |  | 2 |  |  | 92 | 210 |  |  |  |  |  |  | 83
Cc1c(Cn2c(C)nn3c(=O)cc(N4CCOCC4)nc23)cccc1C(F)(F)F | 6 | 630 | 0.6 | 790 | 20 | 1.5 | 110 |  |  |  |  |  |  | 130
Cc1nn2c(=O)cc(N3CCOCC3)nc2n1Cc1cccc(Cl)c1Cl | 6 | 630 | 1.3 | 500 | 50 | 34 | 170 |  |  |  |  |  |  | 
Cc1nn2c(=O)cc(N3CCOC(C)C3)nc2n1Cc1cccc(Cl)c1Cl (stereo in doubt; 6) [listing 2 of 2 here] | 20 |  |  |  |  |  |  |  |  |  |  |  |  | 
Cc1c(Cn2c(C)nn3c(=O)cc(N4CCOC(C)C4)nc23)cccc1C(F)(F)F (racemic) [listing 1 of 2 here] |  | 400 | 1.3 | 160 | 10 | 2.7 |  | 55 |  |  |  |  |  | 
Cc1c(Cn2c(C)nn3c(=O)cc(N4CCOC(C)C4)nc23)cccc1C(F)(F)F (single isomer, unassigned; enantiomer 2) [listing 1 of 2 here] | > 10 |  |  |  |  |  |  |  |  |  |  |  |  | 
Cc1c(Cn2c(C)nn3c(=O)cc(N4CCOC(C)C4)nc23)cccc1C(F)(F)F (racemic) [listing 2 of 2 here] | 6 |  |  |  |  |  |  |  |  |  |  |  |  | 
Cc1c(Cn2c(C)nn3c(=O)cc(N4CCOC(C)C4)nc23)cccc1C(F)(F)F (single isomer, unassigned; enantiomer 2) [listing 2 of 2 here] |  | 320 | 0.3 | 60 | 4 | 0.5 |  | 13 | 6300 | 160 | 2500 | 2200 |  | 
CSc1nn2c(=O)cc(N3CCOC(C)C3)nc2n1Cc1cccc(C(F)(F)F)c1C (stereo not drawn) | 6 | 1300 | 1 | 200 | 25 |  |  |  |  |  |  |  |  | 
Cc1nn2c(=O)cc(N3CCOC(C)C3)nc2n1Cc1cccc(Cl)c1Cl (single isomer, unassigned; enantiomer 2) |  | 1000 | 1.3 | 500 | 40 | 3.4 | 110 |  |  |  |  |  |  | 
